Reference: ChEMBL document CHEMBL1123379, “Cardiotonic agents. 2. Synthesis and structure-activity relationships in a new class of 6-, 7-, and 8-pyridyl-2(1H)-quinolone derivatives” (1986)

Assays:
Cavia porcellus [1] = organism: Cavia porcellus; test: Positive inotropic effect in isolated left guinea pig atria.; assay type: functional; details: read-out: ED50 (the source's name)
How it was run: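 Isolated left atria from guinea pigs of either sex (300–800 g), reserpine-pretreated (5 mg/kg ip) 24 h before death. Atria paced electrically at 2.5 Hz, 5 ms square pulses, voltage 50% above threshold; bath contained phentolamine 3.15×10^-4 mM. Isoprenaline dose-response curve run first to validate each preparation. Positive inotropy from dose-response curves; ED50 (mol·L⁻¹, dose giving 50% of maximum effect) by Ariens–Van Rossum method.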

Cavia porcellus [2] = organism: Cavia porcellus; test: Intrinsic activity calculated as the ratio of the maximum response to the compound to the maximum response to isoprenaline.; assay type: functional

Compound: O=c1ccc2cc(-c3cccnc3)ccc2n1CCN1CCOCC1
- EC50 (Cavia porcellus [1]): 22 µM
- Intrinsic activity (Cavia porcellus [2]): 0.58

Compound: COc1cc(-c2ccncc2)cc2ccc(O)nc12
- EC50 (Cavia porcellus [1]): 5 µM
- Intrinsic activity (Cavia porcellus [2]): 0.88

Compound: Cc1[nH]c(=O)c(C#N)cc1-c1ccncc1 [MILRINONE]
- EC50 (Cavia porcellus [1]): 14 µM
- Intrinsic activity (Cavia porcellus [2]): 0.67

Compound: COc1cc(-c2ccccn2)cc2ccc(O)nc12
- EC50 (Cavia porcellus [1]): 9.2 µM
- Intrinsic activity (Cavia porcellus [2]): 0.72

Compound: Oc1ccc2cc(-c3cccnc3)cc(Cl)c2n1
- EC50 (Cavia porcellus [1]): 0.28 µM
- Intrinsic activity (Cavia porcellus [2]): 0.68

Compound: Oc1ccc2ccc(-c3cccnc3)cc2n1
- EC50 (Cavia porcellus [1]): 8.3 µM
- Intrinsic activity (Cavia porcellus [2]): 0.67

Compound: CC(C)NCC(O)c1ccc(O)c(O)c1 (configuration not stated) [ISOPROTERENOL]
- Intrinsic activity (Cavia porcellus [2]): 1

Compound: COc1cc(-c2ccccn2)cc2c(C)cc(O)nc12
- EC50 (Cavia porcellus [1]): 4.85 µM
- Intrinsic activity (Cavia porcellus [2]): 0.74

Compound: Oc1ccc2cc(-c3ccccn3)cc(Cl)c2n1
- EC50 (Cavia porcellus [1]): 2.05 µM
- Intrinsic activity (Cavia porcellus [2]): 0.75

Compound: Oc1ccc2cccc(-c3cccnc3)c2n1
- EC50 (Cavia porcellus [1]): 140 µM
- Intrinsic activity (Cavia porcellus [2]): 0.41

Compound: COc1cc(-c2cccnc2)cc2c1NC(=O)CC2
- EC50 (Cavia porcellus [1]): 34 µM
- Intrinsic activity (Cavia porcellus [2]): 0.68

Compound: COc1cc(-c2ccncc2)cc2c1NC(=O)CC2
- EC50 (Cavia porcellus [1]): 6.5 µM
- Intrinsic activity (Cavia porcellus [2]): 0.68

Compound: Oc1ccc2cc(-c3ccncc3)ccc2n1
- EC50 (Cavia porcellus [1]): 2.5 µM
- Intrinsic activity (Cavia porcellus [2]): 0.45

Compound: c1cncc(-c2ccc3nc(OCCN4CCOCC4)ccc3c2)c1
- EC50 (Cavia porcellus [1]): 15 µM
- Intrinsic activity (Cavia porcellus [2]): 0.23

Compound: O=C1CCc2cc(-c3cccnc3)ccc2N1
- EC50 (Cavia porcellus [1]): 1.3 µM
- Intrinsic activity (Cavia porcellus [2]): 0.67

Compound: Oc1ccc2cc(-c3cccnc3)ccc2n1
- EC50 (Cavia porcellus [1]): 0.52 µM
- Intrinsic activity (Cavia porcellus [2]): 0.67

Compound: Cn1c(=O)ccc2cc(-c3cccnc3)ccc21
- EC50 (Cavia porcellus [1]): 110 µM
- Intrinsic activity (Cavia porcellus [2]): 0.33

Compound: Oc1ccc2cc(-c3ccncc3)cc(Cl)c2n1
- EC50 (Cavia porcellus [1]): 0.38 µM
- Intrinsic activity (Cavia porcellus [2]): 0.78

Compound: COc1cc(-c2cccnc2)cc2c(C)cc(O)nc12
- EC50 (Cavia porcellus [1]): 16 µM
- Intrinsic activity (Cavia porcellus [2]): 0.81

Compound: O=C1CCc2cc(-c3ccccn3)ccc2N1
- EC50 (Cavia porcellus [1]): 2.55 µM
- Intrinsic activity (Cavia porcellus [2]): 0.29

Compound: Cc1cc(C)c(-c2ccc3nc(O)ccc3c2)c(C)n1
- EC50 (Cavia porcellus [1]): 1.05 µM
- Intrinsic activity (Cavia porcellus [2]): 0.38

Compound: Oc1ccc2cc(-c3cccnc3)cc(O)c2n1
- EC50 (Cavia porcellus [1]): 0.75 µM
- Intrinsic activity (Cavia porcellus [2]): 0.72

Compound: Oc1ccc2cc(-c3ccccn3)cc(O)c2n1
- EC50 (Cavia porcellus [1]): 19 µM
- Intrinsic activity (Cavia porcellus [2]): 0.51

Compound: Nc1cc(Cl)c2nc(O)ccc2c1
- EC50 (Cavia porcellus [1]): 100 µM
- Intrinsic activity (Cavia porcellus [2]): 0.54

Compound: O=C1CCc2cc(-c3ccncc3)ccc2N1
- EC50 (Cavia porcellus [1]): 14 µM
- Intrinsic activity (Cavia porcellus [2]): 0.56

Compound: COc1cc(-c2ccncc2)cc2c(C)cc(O)nc12
- EC50 (Cavia porcellus [1]): 7 µM
- Intrinsic activity (Cavia porcellus [2]): 0.5

Compound: Oc1ccc2cc(-c3ccccn3)ccc2n1
- EC50 (Cavia porcellus [1]): 15 µM
- Intrinsic activity (Cavia porcellus [2]): 0.67

Compound: COc1cc(-c2ccccn2)cc2c1NC(=O)CC2
- EC50 (Cavia porcellus [1]): 6.4 µM
- Intrinsic activity (Cavia porcellus [2]): 0.71

Compound: COc1cc(-c2cccnc2)cc2ccc(O)nc12
- EC50 (Cavia porcellus [1]): 6.5 µM
- Intrinsic activity (Cavia porcellus [2]): 0.57
